Measured values reported in ChEMBL document CHEMBL1122679, “Beta-adrenergic blocking agents: substituted phenylalkanolamines. Effect of side-chain length on beta-blocking potency in vitro” (J Med Chem, 1984).

Columns and labels:
[1] = Partition coefficient (logP); assay type: physicochemical; conditions: octanol/water
Procedure, shortened: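 Octanol/buffer partitioning. Compounds at about 10^-4 M in 0.067 M pH 7.4 phosphate buffer (octanol-saturated) were shaken with buffer-saturated 1-octanol for 1 h at 25.0 °C, then centrifuged. Concentrations in each phase were measured spectrophotometrically. The coefficient was taken as the octanol/buffer concentration ratio, done in triplicate.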

Cavia porcellus [2] = species: Cavia porcellus; experiment: Beta-adrenoceptor blocking potency in the isolated guinea pig heart, giving 50% inhibition of isoproterenol-induced tachycardia; assay type: functional
Procedure, shortened: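 Langendorff-perfused isolated hearts from male Pirbright guinea pigs (330-640 g), removed under urethane anesthesia (1.5 g/kg ip). Perfusion with oxygenated Krebs-Henseleit plus ascorbic acid and NaEDTA at 36 °C. Heart rate recorded continuously. After ~30 min control, DL-isoproterenol sulfate (0.005 µg/mL) was added to the perfusate. Increasing compound concentrations were then given, 10 min each, against the isoproterenol tachycardia.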

Cavia porcellus [3] = species: Cavia porcellus; experiment: Beta-adrenoceptor blocking potency in the isolated guinea pig heart, giving 50% inhibition of isoproterenol-induced tachycardia relative to oxprenolol; assay type: functional
Cavia porcellus [4] = species: Cavia porcellus; experiment: Compound was evaluated for beta-adrenoceptor blocking potency in the isolated guinea pig, giving 50% inhibition of isoproterenol-induced tachycardia relative to oxprenolol; assay type: functional
[5] = pK value is evaluated; assay type: ADME; conditions: read-out: pK
Procedure, shortened: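 Spectrophotometric determination. Dilute solutions were circulated through a glass electrode and a 1-cm spectrophotometer cell. pKa was calculated from the pH-dependent spectra.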

**Q.** For `NC(=O)c1cc(OCCNCC(O)c2ccccc2)ccc1O` (stereo unspecified), which logP ([1]; read-out: logP) is on record?
**A.** The logP was 1.24.

**Q.** And the “-Log concentration” value (Cavia porcellus [2])?
**A.** The value was 5.66 log_unit.

**Q.** And the Relative activity (Cavia porcellus [3])?
**A.** Its Relative activity is 0.011.

**Q.** With `COc1ccc(CCC(O)CNCCOc2ccc(O)c(C(N)=O)c2)cc1` (stereo unspecified) as the molecule, how does the “-Log concentration” value (Cavia porcellus [2]) read?
**A.** Its value is 6.07 log_unit.

**Q.** What about the Relative activity (Cavia porcellus [4]) of the same molecule?
**A.** The Relative activity was 0.029.

**Q.** For `NC(=O)c1cc(OCCNCC(O)CCc2ccccc2)ccc1O` (stereo unspecified), which “-Log concentration” value (Cavia porcellus [2]) is on record?
**A.** Its value is 6.9 log_unit.

**Q.** What about the Relative activity (Cavia porcellus [3]) of the same molecule?
**A.** The Relative activity was 0.19.

**Q.** What does the source list for `COc1ccccc1CCCC(O)CNCCOc1ccc(O)c(C(N)=O)c1` (stereo unspecified)?
**A.** -Log concentration (Cavia porcellus [2]): 6.6 log_unit; Relative activity (Cavia porcellus [3]): 0.1

**Q.** Which results are given for `COc1ccccc1C(O)CNCCOc1ccc(O)c(C(N)=O)c1` (stereo unspecified)?
**A.** -Log concentration (Cavia porcellus [2]): 7.12 log_unit; Relative activity (Cavia porcellus [3]): 0.33

**Q.** For `COc1ccccc1CCC(O)CNC(C)(C)C` (stereo unspecified), which logP ([1]; read-out: logP) is on record?
**A.** Its logP is -0.21.

**Q.** And the pKa [5]?
**A.** Its pKa is 9.9.

**Q.** What about the “-Log concentration” value (Cavia porcellus [2]) of the same molecule?
**A.** Its value is 5.67 log_unit.

**Q.** What about the Relative activity (Cavia porcellus [3]) of the same molecule?
**A.** Its Relative activity is 0.012.

**Q.** What does the source list for `COc1ccccc1OCC(O)CNCCOc1ccc(O)c(C(N)=O)c1` (stereo unspecified)?
**A.** logP ([1]; read-out: logP): 1.14; pKa [5]: 8.8; -Log concentration (Cavia porcellus [2]): 8.45 log_unit; Relative activity (Cavia porcellus [4]): 6.9

**Q.** With `COc1ccccc1CC(O)CNCCOc1ccc(O)c(C(N)=O)c1` (stereo unspecified) as the molecule, how does the “-Log concentration” value (Cavia porcellus [2]) read?
**A.** Its value is 6.39 log_unit.

**Q.** And the Relative activity (Cavia porcellus [3])?
**A.** Its Relative activity is 0.061.

**Q.** Which results are given for `COc1ccccc1OCC(O)CNC(C)(C)C` (stereo unspecified)?
**A.** logP ([1]; read-out: logP): -0.44; pKa [5]: 9.8; -Log concentration (Cavia porcellus [2]): 7.26 log_unit; Relative activity (Cavia porcellus [3]): 0.45

**Q.** What does the source list for `NC(=O)c1cc(OCCNCC(O)CCCCc2ccccc2)ccc1O` (stereo unspecified)?
**A.** -Log concentration (Cavia porcellus [2]): 5.85 log_unit; Relative activity (Cavia porcellus [3]): 0.018

**Q.** Which results are given for `NC(=O)c1cc(OCCNCC(O)Cc2ccccc2)ccc1O` (stereo unspecified)?
**A.** -Log concentration (Cavia porcellus [2]): 5.84 log_unit; Relative activity (Cavia porcellus [3]): 0.018

**Q.** For `COc1ccccc1CCCCC(O)CNCCOc1ccc(O)c(C(N)=O)c1` (stereo unspecified), which “-Log concentration” value (Cavia porcellus [2]) is on record?
**A.** Its value is 6.43 log_unit.

**Q.** And the Relative activity (Cavia porcellus [3])?
**A.** Its Relative activity is 0.068.

**Q.** For `Cc1ccccc1CCC(O)CNCCOc1ccc(O)c(C(N)=O)c1` (stereo unspecified), which “-Log concentration” value (Cavia porcellus [2]) is on record?
**A.** Its value is 7.08 log_unit.

**Q.** What about the Relative activity (Cavia porcellus [3]) of the same molecule?
**A.** The Relative activity was 0.3.

**Q.** For `COc1ccccc1CCC(O)CNCCOc1ccc(O)c(C(N)=O)c1` (stereo unspecified), which logP ([1]; read-out: logP) is on record?
**A.** Its logP is 1.56.

**Q.** And the pKa [5]?
**A.** The pKa was 8.9.

**Q.** What about the “-Log concentration” value (Cavia porcellus [2]) of the same molecule?
**A.** The value was 7.85 log_unit.

**Q.** And the Relative activity (Cavia porcellus [3])?
**A.** Its Relative activity is 1.8.

**Q.** Which logP [1] does the source give for `C=CCOc1ccccc1OCC(O)CNC(C)C` (stereo unspecified) [OXPRENOLOL] here?
**A.** Its logP is 0.2.

**Q.** And the pKa [5]?
**A.** Its pKa is 9.4.

**Q.** And the “-Log concentration” value (Cavia porcellus [2])?
**A.** Its value is 7.6 M l-1.

**Q.** What about the Relative activity (Cavia porcellus [3]) of the same molecule?
**A.** Its Relative activity is 1.
